Data reported in ChEMBL document CHEMBL1121485, “Antiestrogens. Synthesis and evaluation of mammary tumor inhibiting activity of 1,1,2,2-tetraalkyl-1,2 -diphenylethanes” (1980).

Experiments:
[1] = target: T1, Estrogen receptor (Bos taurus) (UniProt Q9XSB5+P49884); assay: Ratio of association constants for estradiol and compound in estrogen receptor binding assay; type: protein assay
[2] = target: T1, Estrogen receptor (Bos taurus); assay: Association constant for Estrogen receptor; type: protein assay
[3] = target: T1, Estrogen receptor (Bos taurus); assay: Relative binding affinity for Estrogen receptor compared to 17-beta-estradiol; type: protein assay
[4] = target: T2, Estrogen receptor (Mus musculus) (UniProt O08537+P19785); assay: Uterotrophic effect in mice as uterus dry weight(mg) compared to body weight(g) at 10 ug/day dose; type: functional, tissue-based
Procedure, shortened: (§1)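 Mice aged 20 days at start, dosed sc once daily for 3 days (0.1 mL injections, arachis oil vehicle); vehicle-only control group. Killed 24 h after last dose; body weight recorded; uteri fixed in Bouin's solution 12 h, trimmed of connective tissue, washed with saturated alcoholic LiCl, dried 100 °C for 24 h, then weighed.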

Mus musculus [5] = species: Mus musculus; assay: Inhibition of estrone-stimulated uterine growth in mice at 100 ug
[6] = target: T2, Estrogen receptor (Mus musculus); assay: Uterotrophic effect in mice as uterus dry weight(mg) compared to body weight(g) at 50 ug/day dose; type: functional, tissue-based; procedure, shortened: as §1
Mus musculus [7] = species: Mus musculus; assay: Inhibition of estrone-stimulated uterine growth in mice at 2.5 ug
[8] = target: T2, Estrogen receptor (Mus musculus); assay: Uterotrophic effect in mice as uterus dry weight(mg) compared to body weight(g) at 0 ug/day dose; type: functional, tissue-based; procedure, shortened: as §1
[9] = target: T2, Estrogen receptor (Mus musculus); assay: Anti-uterotrophic effect in mice as uterus dry weight(mg) compared to body weight(g) at 25 ug/day dose; type: functional, tissue-based; procedure, shortened: as §1
[10] = target: T2, Estrogen receptor (Mus musculus); assay: Uterotrophic effect in mice as uterus dry weight(mg) compared to body weight(g) at 250 ug/day dose; type: functional, tissue-based; procedure, shortened: as §1
[11] = target: T2, Estrogen receptor (Mus musculus); assay: Anti-uterotrophic effect in mice as uterus dry weight(mg) compared to body weight(g) at 100 ug/day dose; type: functional, tissue-based; procedure, shortened: as §1
[12] = target: T2, Estrogen receptor (Mus musculus); assay: Anti-uterotrophic effect in mice as uterus dry weight(mg) compared to body weight(g) at 10 ug/day dose; type: functional, tissue-based; procedure, shortened: as §1
Mus musculus [13] = species: Mus musculus; assay: Inhibition of estrone-stimulated uterine growth in mice at 25 ug
[14] = target: T2, Estrogen receptor (Mus musculus); assay: Anti-uterotrophic effect in mice as uterus dry weight(mg) compared to body weight(g) at 0 ug/day dose; type: functional, tissue-based; procedure, shortened: as §1
Mus musculus [15] = species: Mus musculus; assay: Inhibition of estrone-stimulated uterine growth in mice at 10 ug
[16] = target: T2, Estrogen receptor (Mus musculus); assay: Anti-uterotrophic effect in mice as uterus dry weight(mg) compared to body weight(g) at 2.5 ug/day dose; type: functional, tissue-based; procedure, shortened: as §1
[17] = target: T2, Estrogen receptor (Mus musculus); assay: Uterotrophic effect in mice as uterus dry weight(mg) compared to body weight(g) at 2.5 ug/day dose; type: functional, tissue-based; procedure, shortened: as §1
[18] = target: T2, Estrogen receptor (Mus musculus); assay: Anti-uterotrophic effect in mice as uterus dry weight(mg) compared to body weight(g) at 2 ug/day dose; type: functional, tissue-based; procedure, shortened: as §1
[19] = target: T2, Estrogen receptor (Mus musculus); assay: Uterotrophic effect in mice as uterus dry weight(mg) compared to body weight(g) at 80 ug/day dose; type: functional, tissue-based; procedure, shortened: as §1
Mus musculus [20] = species: Mus musculus; assay: Inhibition of estrone-stimulated uterine growth in mice at 2 ug
[21] = target: T2, Estrogen receptor (Mus musculus); assay: Uterotrophic effect in mice as uterus dry weight(mg) compared to body weight(g) at 8 ug/day dose; type: functional, tissue-based; procedure, shortened: as §1
[22] = target: T2, Estrogen receptor (Mus musculus); assay: Uterotrophic effect in mice as uterus dry weight(mg) compared to body weight(g) at 24 ug/day dose; type: functional, tissue-based; procedure, shortened: as §1
[23] = target: T2, Estrogen receptor (Mus musculus); assay: Anti-uterotrophic effect in mice as uterus dry weight(mg) compared to body weight(g) at 250 ug/day dose; type: functional, tissue-based; procedure, shortened: as §1
[24] = target: T2, Estrogen receptor (Mus musculus); assay: Uterotrophic effect in mice as uterus dry weight(mg) compared to body weight(g) at 240 ug/day dose; type: functional, tissue-based; procedure, shortened: as §1
[25] = target: T2, Estrogen receptor (Mus musculus); assay: Uterotrophic effect in mice as uterus dry weight(mg) compared to body weight(g) at 4 ug/day dose; type: functional, tissue-based; procedure, shortened: as §1
[26] = target: T2, Estrogen receptor (Mus musculus); assay: Uterotrophic effect in mice as uterus dry weight(mg) compared to body weight(g) at 20 ug/day dose; type: functional, tissue-based; procedure, shortened: as §1
[27] = target: T2, Estrogen receptor (Mus musculus); assay: Uterotrophic effect in mice as uterus dry weight(mg) compared to body weight(g) at 500 ug/day dose; type: functional, tissue-based; procedure, shortened: as §1
[28] = target: T2, Estrogen receptor (Mus musculus); assay: Uterotrophic effect in mice as uterus dry weight(mg) compared to body weight(g) at 100 ug/day dose; type: functional, tissue-based; procedure, shortened: as §1
[29] = target: T2, Estrogen receptor (Mus musculus); assay: Uterotrophic effect in mice as uterus dry weight(mg) compared to body weight(g) at 5 ug/day dose; type: functional, tissue-based; procedure, shortened: as §1
[30] = target: T2, Estrogen receptor (Mus musculus); assay: Anti-uterotrophic effect in mice as uterus dry weight(mg) compared to body weight(g) at 500 ug/day dose; type: functional, tissue-based; procedure, shortened: as §1
[31] = target: T2, Estrogen receptor (Mus musculus); assay: Uterotrophic effect in mice as uterus dry weight(mg) compared to body weight(g) at 25 ug/day dose; type: functional, tissue-based; procedure, shortened: as §1
[32] = target: T2, Estrogen receptor (Mus musculus); assay: Uterotrophic effect in mice as uterus dry weight(mg) compared to body weight(g) at 2 ug/day dose; type: functional, tissue-based; procedure, shortened: as §1
Mus musculus [33] = species: Mus musculus; assay: Inhibition of estrone-stimulated uterine growth in mice at 250 ug
Mus musculus [34] = species: Mus musculus; assay: Inhibition of estrone-stimulated uterine growth in mice at 5 ug
[35] = target: T2, Estrogen receptor (Mus musculus); assay: Anti-uterotrophic effect in mice as uterus dry weight(mg) compared to body weight(g) at 1000 ug/day dose; type: functional, tissue-based; procedure, shortened: as §1
[36] = target: T2, Estrogen receptor (Mus musculus); assay: Anti-uterotrophic effect in mice as uterus dry weight(mg) compared to body weight(g) at 5 ug/day dose; type: functional, tissue-based; procedure, shortened: as §1
[37] = target: T2, Estrogen receptor (Mus musculus); assay: Uterotrophic effect in mice as uterus dry weight(mg) compared to body weight(g) at 1000 ug/day dose; type: functional, tissue-based; procedure, shortened: as §1
Mus musculus [38] = species: Mus musculus; assay: Inhibition of estrone-stimulated uterine growth in mice at 1000 ug
Mus musculus [39] = species: Mus musculus; assay: Inhibition of estrone-stimulated uterine growth in mice at 500 ug
Mus musculus [40] = species: Mus musculus; assay: Inhibition of estrone-stimulated uterine growth in mice at 5 ug; remark: listed apart in the source

T2 sequence (O08537 whole entry, looked up): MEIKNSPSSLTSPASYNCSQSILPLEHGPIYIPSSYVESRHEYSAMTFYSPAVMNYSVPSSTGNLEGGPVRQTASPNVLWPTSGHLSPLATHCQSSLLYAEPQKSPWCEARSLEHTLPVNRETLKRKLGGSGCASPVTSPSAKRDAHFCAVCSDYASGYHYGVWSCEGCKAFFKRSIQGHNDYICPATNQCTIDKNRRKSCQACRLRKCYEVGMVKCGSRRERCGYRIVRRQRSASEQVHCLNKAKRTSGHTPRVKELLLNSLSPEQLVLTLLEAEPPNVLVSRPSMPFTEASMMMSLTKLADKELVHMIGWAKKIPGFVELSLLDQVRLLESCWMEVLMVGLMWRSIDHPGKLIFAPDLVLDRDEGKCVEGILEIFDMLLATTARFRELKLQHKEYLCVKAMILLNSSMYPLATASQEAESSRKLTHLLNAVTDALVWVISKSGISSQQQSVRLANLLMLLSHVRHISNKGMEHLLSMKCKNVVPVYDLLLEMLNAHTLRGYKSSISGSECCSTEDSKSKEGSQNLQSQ
T2 sequence (P19785 whole entry, looked up): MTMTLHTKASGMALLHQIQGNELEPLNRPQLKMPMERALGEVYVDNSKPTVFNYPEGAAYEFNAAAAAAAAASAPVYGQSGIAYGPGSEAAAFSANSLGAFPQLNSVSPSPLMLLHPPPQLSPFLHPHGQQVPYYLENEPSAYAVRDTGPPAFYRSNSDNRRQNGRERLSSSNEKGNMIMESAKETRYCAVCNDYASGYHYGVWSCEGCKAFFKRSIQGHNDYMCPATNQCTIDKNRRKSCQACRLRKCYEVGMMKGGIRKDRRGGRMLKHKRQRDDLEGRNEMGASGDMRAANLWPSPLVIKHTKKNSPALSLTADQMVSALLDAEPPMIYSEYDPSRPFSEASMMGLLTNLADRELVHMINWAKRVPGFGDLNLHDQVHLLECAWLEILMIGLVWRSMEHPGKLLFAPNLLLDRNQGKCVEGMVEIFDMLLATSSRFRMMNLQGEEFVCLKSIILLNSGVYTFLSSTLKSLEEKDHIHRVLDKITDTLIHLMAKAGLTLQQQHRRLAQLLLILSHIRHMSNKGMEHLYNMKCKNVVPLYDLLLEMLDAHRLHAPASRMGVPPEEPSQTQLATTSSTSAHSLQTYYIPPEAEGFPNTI

SMILES | RAC [1] | Ka [2] [M⁻¹] | RA [3] | Effect [4] | Inhibition (Mus musculus [5]) [%] | Effect [6] | Effect [8] | Effect [9] | Effect [10] | Effect [11] | Effect [12] | Inhibition (Mus musculus [13]) [%] | Effect [14] | Inhibition (Mus musculus [15]) [%] | Effect [19] | Effect [21] | Effect [22] | Effect [23] | Effect [27] | Effect [28] | also measured
CCC(c1cccc(O)c1)C(CC)c1cccc(O)c1 (stereo not drawn) | 0.048 | 3.5e+08 | 0.052 | – | – | – | – | – | – | – | – | – | – | – | – | – | – | – | – | – | –
CC(=O)Oc1ccc(C(C)(C)C(C)(C)c2ccc(OC(C)=O)c(OC(C)=O)c2)cc1OC(C)=O | 0.00021 | 1.5e+06 | 0.00023 | 13.8 | 0.3 | 13.6 | 11.4 | 37.8 | 14.2 | 41.6 | 37.8 | 13.5 | 12.6 | 13.3 | – | – | – | – | – | – | Inhibition (Mus musculus [7]): 18.3%; Effect [16]: 36.4; Effect [17]: 13.8
CC(=O)Oc1cc(OC(C)=O)cc(C(C)(C)C(C)(C)c2cc(OC(C)=O)cc(OC(C)=O)c2)c1 | 6.6e-05 | 480000 | 7.1e-05 | 12.1 | 1.6 | 14.1 | 11.4 | 39 | 11.3 | 41.3 | 37.5 | 9.1 | 12.6 | 14.4 | – | – | – | – | – | – | Inhibition (Mus musculus [7]): 8.9%; Effect [16]: 39.1; Effect [17]: 11.1
CCC(CC)(c1ccc(O)cc1)C(CC)(CC)c1ccc(O)cc1 | 0.0046 | 4.8e+07 | 0.005 | – | – | – | 9.2 | 36.4 | – | – | 34.6 | 2.2 | 14 | 10.3 | 31.9 | 15.3 | 23.6 | 43.2 | – | – | Effect [18]: 31.3; Inhibition (Mus musculus [20]): 24.6%; Effect [24]: 43.7
CCC(CC)(c1cccc(O)c1)C(CC)(CC)c1cccc(O)c1 | 0.0039 | 2.8e+07 | 0.0042 | – | – | – | 15.4 | 38 | – | – | 32.8 | – | 15.6 | 23 | – | – | – | 42.9 | 52.4 | 52.7 | Effect [18]: 27.4; Effect [25]: 23.1; Inhibition (Mus musculus [20]): 47%; Effect [26]: 35.8
CC(C)(c1cc(O)cc(O)c1)C(C)(C)c1cc(O)cc(O)c1 | 4e-05 | 290000 | 4.3e-05 | – | – | – | 9.6 | – | – | 40.4 | 30.6 | – | 11.3 | 11.7 | – | – | – | – | 14.3 | 8.5 | Effect [29]: 9; Effect [30]: 38.9; Effect [31]: 9.4
CCC(C)(c1ccc(O)cc1)C(C)(CC)c1ccc(O)cc1 (stereo not drawn) | 0.0025 | 1.8e+07 | 0.0027 | 34.7 | – | 39.1 | 15.4 | 34 | 50.1 | 38.2 | 34.6 | 13.1 | 14 | 10.4 | – | – | – | – | – | – | Effect [32]: 24.6; Effect [30]: 42.2
CC(C)(c1cccc(O)c1)C(C)(C)c1cccc(O)c1 | 0.0093 | 6.7e+07 | 0.01 | – | 70.3 | – | 9.2 | 28.7 | 14.6 | 20.4 | – | 43.2 | 11.2 | – | 15.4 | 9.8 | 15.7 | 19.4 | – | – | Inhibition (Mus musculus [33]): 73.6%; Inhibition (Mus musculus [34]): 26.5%; Effect [35]: 23.4; Effect [36]: 33.9; Effect [37]: 13.4; Inhibition (Mus musculus [38]): 60.5%
CC(C)(c1ccc(F)c(O)c1)C(C)(C)c1ccc(F)c(O)c1 | 0.0029 | 2.1e+07 | 0.0031 | – | 53.1 | – | 15.4 | 35.2 | – | 27.3 | – | 20.9 | 15.7 | – | – | – | – | – | 21.4 | 16.7 | Effect [25]: 17.8; Inhibition (Mus musculus [34]): 17.2%; Effect [36]: 36.1; Effect [26]: 16.7; Effect [30]: 25.2; Inhibition (Mus musculus [39]): 61.5%
CC(C)(c1ccc(O)cc1)C(C)(C)c1ccc(O)cc1 | 0.01 | 7.3e+07 | 0.011 | – | 73.5 | – | 9.2 | 28 | 13.3 | 19.4 | – | 45.4 | 11.2 | – | 15.8 | 10.6 | 15.7 | 19.3 | – | – | Inhibition (Mus musculus [33]): 73.5%; Effect [35]: 24.4; Effect [36]: 37.3; Effect [37]: 14.3; Inhibition (Mus musculus [40]): 15.4%; Inhibition (Mus musculus [38]): 57.3%
